Rows were chosen to be rich in hits. Some 1.5% of all compounds tested hit in one or more screens of this group.
Cneo AK release: Cryptococcus neoformans lysis via adenylate kinase release; C. neoformans lysis, adenylate kinase release luminescence, 4 h; normalised: neutral wells 0, clomiphene wells 100; lysis activity, % at 15 µM; 360,000 compounds, 0.2% hits;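 active means mean lysis activity across replicates of at least 80%, whatever share of replicates individually reach that level; inactive means mean lysis activity below 80%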
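Test system: log-phase Cryptococcus neoformans yeast cells. Input: 5 × 10^6 yeast cells/mL. Medium: fresh YPD growth medium. Doses: single dose. Incubation: static 4 h at 37 °C with compound, 1 h detection. Measured by: luminescent adenylate kinase detection reagent. Read-out: signal increase indicating cell lysis. Benchmarks: Clomiphene.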
Mot1-301 SUMO: blocks SUMOylation pathway, rescuing yeast Mot1-301 growth; S. cerevisiae Mot1-301 growth rescue, ATP luminescence, 38.5C; percent above DMSO median, 100 means doubled; growth rescue, % at 18.8 µM; 320,000 compounds, 1% hits; AID 2716;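 active means every valid replicate shows activation above 250% relative to neutral control wells; inactive means the rest, any valid replicate at or below 250%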
Statin myotox sup: protects C2C12 myotubes from simvastatin toxicity; ATP luminescence, 48 h; scaled: DMSO 0, geranylgeraniol control 100; AID 602340; rescue of ATP level, % at 7.49 µM; 330,000 compounds, 0.78% hits;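 active means mean ATP rescue above about 67%, or every replicate alone reaching that limit, limit read from the data, passing the limit was not always enough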;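 further: myotubes were challenged with 10 µM simvastatin during compound exposure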
Yeast Mot1 SUMO: SUMO pathway inhibitors in yeast Mot1-301 growth. growth activity, percent, % at 42 µM. shares compounds with Mot1-301 SUMO. S. cerevisiae Mot1-301 galactose growth, ATP luminescence, 24 h; -100 = growth of slx-deleted rescue strain. 2,300 tested, under 10 active;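 active means Signal drops as the depositor expects, and the fitted half-maximal dose is no more than ten times the top valid tested dose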;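 further: more negative values mean stronger growth rescue toward the control strain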
Large screens that a line does not name were inactive (follow-up assays come after a bar, where shown).

Oc1c(Cl)cc(Cl)cc1/C=N/c1nc(-c2ccc(Cl)cc2)cs1	Mot1-301 SUMO 719.2 | Yeast Mot1 SUMO inactive
COc1ccc(Cl)cc1NC(=O)CN1CCCC1	none (no result: Cneo AK release, Statin myotox sup)
COc1ccc(/C=N\Nc2ccc([N+](=O)[O-])cc2)c(C(=O)O)c1OC	Mot1-301 SUMO 455 (no result: Cneo AK release) | Yeast Mot1 SUMO inactive
C[C@H]1CN([C@@H](C)CO)C(=O)c2cc(NS(=O)(=O)c3ccccc3)ccc2O[C@H]1CN(C)C(=O)NC1CCCCC1	none (no result: Mot1-301 SUMO)
Cc1cccc2nc(COc3ccc4ccccc4c3Br)cn12	Mot1-301 SUMO 728 (no result: Cneo AK release, Statin myotox sup) | Yeast Mot1 SUMO inactive
C/C=C/c1ccc([C@@H]2[C@@H](CO)N(C(=O)NCCC)[C@H]2CNC(=O)C2CCC2)cc1	none (no result: Mot1-301 SUMO)
C[C@@H]1CN([C@H](C)CO)C(=O)c2cc(Br)cnc2O[C@H]1CN(C)Cc1ccncc1	none (no result: Mot1-301 SUMO)
COCC(=O)Nc1ccc2c(c1)OC[C@H](C)N(CCc1ccccc1)C[C@@H](C)[C@@H](OC)CN(C)C2=O	none (no result: Mot1-301 SUMO)
C[C@H]1CN([C@@H](C)CO)C(=O)Cc2cc(NS(=O)(=O)c3ccccc3)ccc2O[C@@H]1CN(C)Cc1ccncc1	none (no result: Mot1-301 SUMO)
CC1(OC(=O)C2CCCC2)C(=O)C=C2C=C(c3ccsc3)OC=C2C1=O (configuration not stated)	Mot1-301 SUMO 506 | Yeast Mot1 SUMO inactive
C[C@H]1CCCCO[C@@H](CN(C)Cc2ccccc2)[C@@H](C)CN([C@@H](C)CO)C(=O)c2cc(NC(=O)c3ccccc3)ccc2O1	none (no result: Mot1-301 SUMO, Statin myotox sup)
COc1cccc(NC(=O)CN(C)C(=O)c2ccccc2OCc2c(C)noc2C)c1	Mot1-301 SUMO active (no result: Cneo AK release, Statin myotox sup) | Yeast Mot1 SUMO inactive
N#C[C@H]1[C@@H](c2ccc(C3=CCCCC3)cc2)[C@H](CO)N1C(=O)NC1CCCCC1	none (no result: Mot1-301 SUMO)
O=C(NN=C1CCCC1)c1[nH]c2ccc(Br)cc2c1-c1ccccc1	none (no result: Cneo AK release, Statin myotox sup)
COC(=O)C[C@@H]1CC[C@H]2[C@H](COc3ccc(NC(=O)NC(C)C)cc3C(=O)N2C)O1	none (no result: Mot1-301 SUMO)
Cc1noc(C)c1NC(=O)Nc1ccc2c(c1)C(=O)N([C@@H](C)CO)C[C@@H](C)[C@H](CN(C)S(=O)(=O)c1cn(C)cn1)OCCCC[C@@H](C)O2	none (no result: Mot1-301 SUMO, Statin myotox sup)
CCc1ccc(-n2c(Cc3ccccc3)n[nH]c2=S)cc1	Mot1-301 SUMO 889 (no result: Cneo AK release, Statin myotox sup) | Yeast Mot1 SUMO inactive
CCN1C(=O)c2cccc3c(S(=O)(=O)Nc4ccc(OC)cc4OC)ccc1c23	Mot1-301 SUMO 768 (no result: Statin myotox sup) | Yeast Mot1 SUMO inactive
CC(C)(C)OC(=O)N[C@@H](Cc1ccccc1)C(=O)NCC1CCC(C(=O)N[C@@H](CC(=O)O)C(=O)O)CC1 (some centres not stated)	none
COCC(=O)N1C[C@H](C)[C@@H](OC)CN(C)C(=O)c2cc(NC(=O)c3cc(C)on3)ccc2OC[C@H]1C	none (no result: Cneo AK release, Mot1-301 SUMO)
COc1ccccc1CC(=O)N1CCN(S(=O)(=O)c2ccccc2F)CC1	none
O=C(Cc1cn2ccsc2n1)NCc1ccccc1	none
Cc1c(Cl)cccc1NC(=O)Cn1c(CCC(=O)O)ccc1-c1ccccc1	Mot1-301 SUMO 429.3 | Yeast Mot1 SUMO inactive
CCc1nnc(NC(=O)CSc2nnc(CNC(=O)c3ccccc3F)n2C)s1	none
O=C(NNC(=O)c1cccc([N+](=O)[O-])c1)c1ccncc1	none (no result: Cneo AK release, Statin myotox sup)
Cc1cc(C)n2nc(SCC(=O)NC3CCCC(C)C3C)nc2n1 (configuration not stated)	Mot1-301 SUMO 517 | Yeast Mot1 SUMO inactive
O=C(O)c1cccc(NC(=O)c2cccc(S(=O)(=O)Nc3cccc([N+](=O)[O-])c3)c2)c1	Mot1-301 SUMO 418.8 | Yeast Mot1 SUMO inactive
C/C(=N\O)C(=O)Nc1ccccc1	none (no result: Cneo AK release, Statin myotox sup)
CC(C)c1onc(C(=O)N(C)Cc2ccccc2)c1[N+](=O)[O-]	Mot1-301 SUMO 726 | Yeast Mot1 SUMO inactive
C[C@H](CO)N1C[C@H](C)[C@H](CN(C)Cc2ccc(C(=O)O)cc2)Oc2ccc(NC(=O)CCN3CCOCC3)cc2C1=O	none (no result: Mot1-301 SUMO)
Cc1cccc2cc3ccccc3nc12	none (no result: Cneo AK release, Statin myotox sup)
C[C@@H]1CCCCO[C@H](CN(C)C(=O)NC2CCCCC2)[C@H](C)CN([C@@H](C)CO)C(=O)c2cc(NC(=O)Nc3ccc4c(c3)OCO4)ccc2O1	none (no result: Mot1-301 SUMO, Statin myotox sup)
C[C@H](CO)N1C[C@H](C)[C@@H](CN(C)C(=O)Nc2cccc3ccccc23)Oc2ccc(NC(=O)C3CC3)cc2C1=O	none (no result: Mot1-301 SUMO)
CCOC(=O)Oc1ccc2oc(=O)cc(C)c2c1	none
S=C(Nc1ccccc1)N1CCn2cccc2C1c1cccnc1 (configuration not stated)	none (no result: Cneo AK release, Statin myotox sup)

Bioassay records as filed in PubChem.
